Lipid droplet: inhibitors of hepatocyte lipid droplet formation, primary screen, imaging, high-throughput imaging, BODIPY stain. inhibition, % at 6.5 µM. AML12 mouse hepatocytes, oleate lipid droplets. AID 1656, 2009. actives 0.4% (n = 240,000);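 active means lipid droplet intensity inhibited by at least 50%, with more than 500 cells counted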
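Test system: AML12 hepatocytes (mouse); reagent: oleate loading, 100 µM; dosing: one dose, 6.5 µM compound; incubation: overnight exposure; signal: fluorescence imaging, 20x objective, two fields per well; read-out basis: % inhibition of corrected integrated BODIPY droplet signal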
AHR activator: AHR activators, primary screen, cell-based, luminescence, luciferase reporter, human. AHR-responsive luciferase reporter cells. activation, % at 5 µM. actives 2.5% (n = 320,000). AID 2796, 2010; in the data active means activation above about 47%;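 further: 0% = vehicle wells and 100% = reference agonist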
Yeast superoxide: reduction of superoxide in aged yeast, primary screen, HTS | AID 2690, 2010 | S. cerevisiae aged cells, superoxide DHE fluorescence; active compounds read low | actives 0.18% (n = 330,000) | superoxide response (% of plate mean), % at 10 µM;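 active means superoxide response under a set limit, about three screen SD below normal, cut at about 65% in these data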;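 further: yeast aged for seven days with compound at 30 °C before DHE staining; 100% = average MFI of all compound-treated wells on the plate with controls excluded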
SR-BI uptake up: activators of SR-BI mediated DiI-HDL uptake, primary screen, ldlA[mSR-BI] CHO cells, DiI fluorescence. 3 h; 100 = double the neutral-control signal. activation, % at 12.5 µM. actives 0.096% (n = 320,000). AID 504775, 2011;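 active means mean replicate activation of at least 60% and every replicate at or above 60%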;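 further: 0% = median plate neutral-control signal and 100% = twice that signal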
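Material – SR-BI-overexpressing, LDLR-lacking CHO cells · Medium – BSA-supplemented, HEPES-buffered Ham's F12, pH 7.4 · Doses – single concentration · Times – compound with DiI-HDL co-incubation, 3 h at 37 °C · Measured by – bottom-read fluorescence, 550/595 nm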
SR-BI HDL uptake: inhibitors of SR-BI mediated HDL lipid uptake, primary screen, ldlA[mSR-BI] cells, fluorescence, single point | Scavenger receptor class B member 1 (Mus musculus), Q61009 | ldlA[mSR-BI] CHO cells, DiI-HDL uptake fluorescence, 3 h | inhibition, % at 12.5 µM | actives 0.96% (n = 320,000) | AID 488896, 2010;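 active means mean replicate inhibition of at least 70% and a set share of replicates each scoring 70 or more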;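 further: 0% = median of neutral control wells and 100% = median of positive control wells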
SMARCA2 act: SMARCA2 (BRM) function activators, primary screen, cell-based, luminescence, high throughput. activation, % at 9.1 µM. actives 1% (n = 370,000). MG213 cells, MMTV-luciferase reporter, dexamethasone, overnight; in the data active means activation above about 7.8%;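 further: 0% = vehicle wells and 100% = reference activator wells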
Numbers without * were called inactive; ? = inconclusive; · = no result given. This is a sample that favours compounds with a hit; in the whole collection about 4.3% have one here.

SMILES	Lipid droplet	AHR activator	Yeast superoxide	SR-BI uptake up	SR-BI HDL uptake	SMARCA2 act
COCCn1c(SCC(=O)N2CC(C)OC(C)C2)nc2c([nH]c3ccccc32)c1=O (configuration not stated)	-1	30	103	-5	5	-2
COc1ccc(-c2sc3ccc(OC)cc3c2C#Cc2cncn2C)cc1	·	75*	107	-72	?	1
Cc1ccc(C(=O)OCn2ncc(Cl)c(Cl)c2=O)cc1	·	1	145	5	-5	-10
Cc1ccccc1OC1=NS(=O)(=O)c2ccccc21	-6	-1	100	5	-5	1
Cc1ccc(/C=N/NC(=O)c2ccoc2C)s1	29	56*	94	9	-9	2
COc1ccc(C(=O)N2CCN(C(=O)c3ccc(-c4ccccc4)cc3)CC2)cc1OC	-18	0	93	-45	45	0
O/N=C(\c1ccc(Cl)cc1)c1ncc(C(F)(F)F)cc1Cl	-25	79*	83	10	-10	-1
COC(=O)[C@H](CC(C)C)N(Cc1cn(Cc2ccc(C)cc2)nn1)S(=O)(=O)c1ccc(F)cc1Br	·	·	·	·	·	-5
CCCOc1ccc(CNC(=S)Nc2ccccc2)cc1Cl	·	76*	100	-17	17	-3
CC(C)OC(=O)Nc1ccc2c(c1)N(C(=O)CCN1CCOCC1)c1ccccc1CC2	-7	5	87	63*	-63	-1
CCOc1ccc(-c2nnc(SCC(=O)NC3CC3)o2)cc1	·	-3	97	-5	5	-3
Cc1ccc(C2(C)NC(=O)N(CC(=O)c3ccc4c(c3)OCCO4)C2=O)cc1 (configuration not stated)	·	1	86	4	-4	1
O=C(Oc1ccc2ccccc2c1Cl)N1CCCC1	-5	-8	103	·	-27	7
CCOC(=O)c1sc(N)c(C#N)c1CSc1nc2ccc(C)cc2[nH]1	2	70*	102	-21	21	-1
COc1cc(-c2nnc(NC(=O)c3ccc(S(=O)(=O)N4CCOCC4)cc3)o2)cc(OC)c1OC	-1	-2	94	·	·	-4
CN1/C(=C\C=O)C(C)(C)c2ccccc21	-14	64*	98	-2	2	1
COc1cc(NC(=O)C/C(C)=N/NC(=O)c2cccs2)c(OC)cc1Cl	1	64*	94	-36	36	2
O=C(COc1ccc(Br)cc1)NCCO	23	3	102	33	-33	-4
COc1ccc2cc(C3CC(c4ccco4)=NN3S(=O)(=O)c3ccccc3)c(Cl)nc2c1 (configuration not stated)	-3	-2	54*	-7	7	-1
O=C(Nc1ccc(F)cc1)Nc1nc2ncccn2c1-c1ccc(F)cc1	·	·	·	·	·	-1
CCOC(=O)N1CCN(C(=O)C[C@H]2C[C@@]3(C(=O)OC)C(=C[C@H](COCc4ccccc4)O[C@@H]3C)N(Cc3ccc4c(c3)OCO4)C2=O)CC1	·	·	·	·	·	-1
Cc1ccc(SC2=C(Sc3ccc(C)cc3)C(=O)c3ccccc3C2=O)cc1	36	24	109	11	-11	5
Cc1onc(-c2ccccc2)c1C(=O)NNC(=O)c1ccccc1O	·	78*	97	-41	41	-1
NC(=S)N/N=C/c1ccc(-c2cc(Cl)ccc2Cl)o1	0	2	118	-99	99*	2
COc1ccc(OC)c(NC(=O)CN(c2ccc(C)cc2)S(=O)(=O)c2c(C)noc2C)c1	·	24	103	-9	9	-2
CCC1=NN(C(=O)c2ccc(Br)cc2)C(O)(c2ccccc2)C1 (configuration not stated)	7	8	94	-79	80*	2
CC(C)(C)NC(=O)CSc1nnc(NC(=O)c2ccccc2Cl)s1	13	1	100	16	-16	0
COc1c(F)c(F)c(C(=O)Nc2ccc(NC(=O)c3ccco3)cc2)c(F)c1F	12	-6	105	-74	74*	0
